This passage reports Kd results from ChEMBL document CHEMBL1143502, “Fluorescent metal ion indicators based on benzoannelated crown systems: a green fluorescent indicator for intracellular sodium ions” (Bioorg Med Chem Lett, 2005).

The structures appear in SMILES notation.

What all share (type): functional
The nature of test [1]: The in vitro binding constant in presence of K+ was reported. The method, boiled down: (§1)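 Fluorescence titration in pH 7.0 buffer series (50 mM MOPS, pH set with tetramethylammonium hydroxide) containing 0–1000 mM of the monovalent cation (Li+, Na+, K+ or Rb+) at 20 °C. Kd (mM) was taken from the intensity change with cation concentration, alongside the response S = I[bound]/I[free].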

Test [2] in a line: The in vitro binding constant in presence of Li+ was reported. The method, boiled down:
as §1

Test [3] in a line: The in vitro binding constant in presence of Rb+ was reported. The gist of the method:
as §1

As usually defined, the Kd is the constant that tells how readily two partners part at equilibrium. In the case of `COC(=O)CN1CCOCCOCCOCCOc2cc(C3=C4C(C)=CC(C)=[N+]4[B-](F)(F)n4c(C)cc(C)c43)ccc21`, in test [1], the Kd came to 170 mM.
`COC(=O)CN1CCOCCOCCOCCOc2cc(-c3c4cc(F)c(=O)cc-4oc4cc(O)c(F)cc34)ccc21`: the figures for the Kd in test [1], in test [2] and in test [3] were 291 mM, 142 mM and 319 mM, respectively.
Take `COC(=O)CN1CCOCCOCCOc2cc(-c3c4cc(F)c(=O)cc-4oc4cc(O)c(F)cc34)ccc21`: the results for the Kd in test [1], in test [2] and in test [3] were 978 mM, 438 mM and 376 mM, respectively.
With `COCCN1CCOCCOCCOCCOc2cc(-c3c4cc(F)c(=O)cc-4oc4cc(O)c(F)cc34)ccc21`, the Kd in test [1] was found to be 269 mM.
For the compound `COC(=O)CN1CCOCCOCCOCCOc2cc(NC(=O)c3ccc(-c4c5cc(F)c(=O)cc-5oc5cc(O)c(F)cc45)c(C(=O)O)c3)ccc21`, the values for the Kd in test [1], in test [2] and in test [3] were 144 mM, 65 mM and 157 mM, respectively.
As for `COC(=O)CN1CCOCCOCCOCCOc2cc(-c3c4ccc(=[N+](C)C)cc-4oc4cc(N(C)C)ccc34)ccc21`, the Kd in test [1] amounted to 254 mM.
`COC(=O)CN1CCOCCOCCOCCOCCOc2cc(-c3c4cc(F)c(=O)cc-4oc4cc(O)c(F)cc34)ccc21`: the Kd in test [1] was determined as 11 mM; in test [3] it was 25 mM.
